Measurements: ChEMBL document CHEMBL3603808, “Discovery and structure of a new inhibitor scaffold of the autophagy initiating kinase ULK1” (Bioorg Med Chem, 2015)
Values belong to the compound of their own block, whether it stands above or below them.

Tests used:
[1] = target: Serine/threonine-protein kinase D1 (Homo sapiens) (UniProt Q15139); experiment: Inhibition of PKD1 (unknown origin) at 250 nM by radioactive filter-binding assay
Method in brief: (§1)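 Panel profiling of one compound against 50 kinases, carried out in duplicate at the International Centre for Protein Kinase Profiling. Radioactive filter-binding format.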

[2] = target: Tyrosine-protein kinase Lck (Homo sapiens) (UniProt P06239); experiment: Inhibition of LCK (unknown origin) at 250 nM by radioactive filter-binding assay; method in brief: as §1
[3] = target: MAP/microtubule affinity-regulating kinase 3 (Homo sapiens) (UniProt P27448); experiment: Inhibition of MARK3 (unknown origin) at 250 nM by radioactive filter-binding assay; method in brief: as §1
[4] = target: Dual specificity tyrosine-phosphorylation-regulated kinase 1A (Homo sapiens) (UniProt Q13627); experiment: Inhibition of DYRK1A (unknown origin) at 250 nM by radioactive filter-binding assay; method in brief: as §1
[5] = target: Serine/threonine-protein kinase Chk2 (Homo sapiens) (UniProt O96017); experiment: Inhibition of CHK2 (unknown origin) at 250 nM by radioactive filter-binding assay; method in brief: as §1
[6] = target: Tyrosine-protein kinase SYK (Homo sapiens) (UniProt P43405); experiment: Inhibition of SYK (unknown origin) at 250 nM by radioactive filter-binding assay; method in brief: as §1
[7] = target: High affinity nerve growth factor receptor (Homo sapiens) (UniProt P04629); experiment: Inhibition of TRKA (unknown origin) at 250 nM by radioactive filter-binding assay; method in brief: as §1
[8] = target: Serine/threonine-protein kinase Sgk1 (Homo sapiens) (UniProt O00141); experiment: Inhibition of SGK1 (unknown origin) at 250 nM by radioactive filter-binding assay; method in brief: as §1
[9] = target: Tyrosine-protein kinase BTK (Homo sapiens) (UniProt Q06187); experiment: Inhibition of BTK (unknown origin) at 250 nM by radioactive filter-binding assay; method in brief: as §1
[10] = target: Serine/threonine-protein kinase 3 (Homo sapiens) (UniProt Q13188); experiment: Inhibition of MST2 (unknown origin) at 250 nM by radioactive filter-binding assay; method in brief: as §1
[11] = target: Serine/threonine-protein kinase N2 (Homo sapiens) (UniProt Q16513); experiment: Inhibition of PRK2 (unknown origin) at 250 nM by radioactive filter-binding assay; method in brief: as §1
[12] = target: Tyrosine-protein kinase JAK2 (Homo sapiens) (UniProt O60674); experiment: Inhibition of JAK2 (unknown origin) at 250 nM by radioactive filter-binding assay; method in brief: as §1
[13] = target: Interleukin-1 receptor-associated kinase 4 (Homo sapiens) (UniProt Q9NWZ3); experiment: Inhibition of IRAK4 (unknown origin) at 250 nM by radioactive filter-binding assay; method in brief: as §1
[14] = target: Receptor-interacting serine/threonine-protein kinase 2 (Homo sapiens) (UniProt O43353); experiment: Inhibition of RIPK2 (unknown origin) at 250 nM by radioactive filter-binding assay; method in brief: as §1
[15] = target: Ribosomal protein S6 kinase alpha-1 (Homo sapiens) (UniProt Q15418); experiment: Inhibition of RSK1 (unknown origin) at 250 nM by radioactive filter-binding assay; method in brief: as §1
[16] = target: Tyrosine-protein kinase JAK2 (Homo sapiens) (UniProt O60674); experiment: Inhibition of JAK2 (unknown origin) at 2 uM by radioactive filter-binding assay; method in brief: as §1
[17] = target: MAP/microtubule affinity-regulating kinase 3 (Homo sapiens) (UniProt P27448); experiment: Inhibition of MARK3 (unknown origin) at 2 uM by radioactive filter-binding assay; method in brief: as §1
[18] = target: Tyrosine-protein kinase SYK (Homo sapiens) (UniProt P43405); experiment: Inhibition of SYK (unknown origin) at 2 uM by radioactive filter-binding assay; method in brief: as §1
[19] = target: T1, Serine/threonine-protein kinase ULK1 (Homo sapiens, UniProt O75385); experiment: Inhibition of SUMO-tagged ULK1 (unknown origin) kinase domain expressed in KRX cells using [32P]-gamma-ATP and myelin basic protein substrate incubated for 7 mins; type: cell-based
T1 sequence (O75385 whole entry): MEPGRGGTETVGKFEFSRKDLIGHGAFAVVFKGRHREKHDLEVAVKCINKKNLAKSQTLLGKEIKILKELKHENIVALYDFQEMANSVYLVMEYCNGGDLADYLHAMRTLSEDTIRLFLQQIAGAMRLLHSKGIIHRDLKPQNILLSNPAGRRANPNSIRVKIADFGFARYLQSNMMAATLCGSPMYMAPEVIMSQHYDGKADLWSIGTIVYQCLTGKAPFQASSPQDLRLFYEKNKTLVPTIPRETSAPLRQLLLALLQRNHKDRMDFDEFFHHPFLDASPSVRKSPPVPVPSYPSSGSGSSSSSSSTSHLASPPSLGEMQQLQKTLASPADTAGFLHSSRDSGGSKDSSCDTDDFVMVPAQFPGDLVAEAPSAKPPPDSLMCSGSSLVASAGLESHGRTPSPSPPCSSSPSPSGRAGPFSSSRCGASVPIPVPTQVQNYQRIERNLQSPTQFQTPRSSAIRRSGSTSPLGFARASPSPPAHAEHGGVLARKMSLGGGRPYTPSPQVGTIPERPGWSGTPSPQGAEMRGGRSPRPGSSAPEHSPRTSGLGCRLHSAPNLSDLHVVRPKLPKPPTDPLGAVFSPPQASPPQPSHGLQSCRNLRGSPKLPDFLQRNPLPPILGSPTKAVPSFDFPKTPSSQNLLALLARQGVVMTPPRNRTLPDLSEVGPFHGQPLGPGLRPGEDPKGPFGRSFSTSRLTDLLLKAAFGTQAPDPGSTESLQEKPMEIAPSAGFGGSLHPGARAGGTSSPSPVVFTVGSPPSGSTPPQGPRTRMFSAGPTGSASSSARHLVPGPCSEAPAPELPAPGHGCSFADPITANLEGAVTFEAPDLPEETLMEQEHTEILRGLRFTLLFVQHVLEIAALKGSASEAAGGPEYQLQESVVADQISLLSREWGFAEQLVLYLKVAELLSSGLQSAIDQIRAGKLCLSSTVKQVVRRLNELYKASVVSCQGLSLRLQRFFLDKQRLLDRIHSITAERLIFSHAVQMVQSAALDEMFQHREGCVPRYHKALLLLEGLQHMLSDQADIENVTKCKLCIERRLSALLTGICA
Method in brief: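 Enzyme at 5 nM with 50 µM cold ATP, 0.05 µCi/µl 32P-γ-ATP and 20 µM myelin basic protein as substrate. Reactions were spotted onto nitrocellulose, washed three times in 1% phosphoric acid, dried and imaged by phosphorimager. IC50 from curve fitting; duplicate.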

[20] = target: Mitogen-activated protein kinase kinase kinase 11 (Homo sapiens) (UniProt Q16584); experiment: Inhibition of MLK3 (unknown origin) at 2 uM by radioactive filter-binding assay; method in brief: as §1
[21] = target: Serine/threonine-protein kinase TBK1 (Homo sapiens) (UniProt Q9UHD2); experiment: Inhibition of TBK1 (unknown origin) at 2 uM by radioactive filter-binding assay; method in brief: as §1
[22] = target: Serine/threonine-protein kinase PAK 4 (Homo sapiens) (UniProt O96013); experiment: Inhibition of PAK4 (unknown origin) at 2 uM by radioactive filter-binding assay; method in brief: as §1
[23] = target: Interleukin-1 receptor-associated kinase 4 (Homo sapiens) (UniProt Q9NWZ3); experiment: Inhibition of IRAK4 (unknown origin) at 2 uM by radioactive filter-binding assay; method in brief: as §1
[24] = target: Vascular endothelial growth factor receptor (Homo sapiens) (UniProt P17948+P35916+P35968); experiment: Inhibition of VEGFR (unknown origin) at 2 uM by radioactive filter-binding assay; type: protein assay; method in brief: as §1
[25] = target: Calcium/calmodulin-dependent protein kinase kinase 2 (Homo sapiens) (UniProt Q96RR4); experiment: Inhibition of CAMKKB (unknown origin) at 2 uM by radioactive filter-binding assay; method in brief: as §1

Chain of MAP/microtubule affinity-regulating kinase 3 (Homo sapiens) (P27448 whole entry, looked up): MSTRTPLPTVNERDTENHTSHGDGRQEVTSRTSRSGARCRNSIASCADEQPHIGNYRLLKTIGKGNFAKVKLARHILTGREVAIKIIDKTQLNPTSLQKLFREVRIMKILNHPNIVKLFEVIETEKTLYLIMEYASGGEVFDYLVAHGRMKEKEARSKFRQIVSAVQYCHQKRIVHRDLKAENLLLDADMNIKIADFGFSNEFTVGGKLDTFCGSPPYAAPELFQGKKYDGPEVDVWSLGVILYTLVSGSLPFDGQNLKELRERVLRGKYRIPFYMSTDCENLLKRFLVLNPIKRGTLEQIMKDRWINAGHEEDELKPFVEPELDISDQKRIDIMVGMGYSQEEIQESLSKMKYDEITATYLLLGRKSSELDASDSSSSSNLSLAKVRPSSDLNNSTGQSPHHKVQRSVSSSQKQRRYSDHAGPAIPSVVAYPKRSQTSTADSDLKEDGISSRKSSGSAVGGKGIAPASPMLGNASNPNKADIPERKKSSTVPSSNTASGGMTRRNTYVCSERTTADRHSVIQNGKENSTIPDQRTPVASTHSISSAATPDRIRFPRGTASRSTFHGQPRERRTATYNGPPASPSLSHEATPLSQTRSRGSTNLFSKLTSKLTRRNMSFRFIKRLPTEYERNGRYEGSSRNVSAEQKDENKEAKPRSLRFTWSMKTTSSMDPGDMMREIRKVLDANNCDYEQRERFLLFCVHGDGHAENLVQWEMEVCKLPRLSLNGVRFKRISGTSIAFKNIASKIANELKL
Chain of Tyrosine-protein kinase JAK2 (Homo sapiens) (O60674 whole entry): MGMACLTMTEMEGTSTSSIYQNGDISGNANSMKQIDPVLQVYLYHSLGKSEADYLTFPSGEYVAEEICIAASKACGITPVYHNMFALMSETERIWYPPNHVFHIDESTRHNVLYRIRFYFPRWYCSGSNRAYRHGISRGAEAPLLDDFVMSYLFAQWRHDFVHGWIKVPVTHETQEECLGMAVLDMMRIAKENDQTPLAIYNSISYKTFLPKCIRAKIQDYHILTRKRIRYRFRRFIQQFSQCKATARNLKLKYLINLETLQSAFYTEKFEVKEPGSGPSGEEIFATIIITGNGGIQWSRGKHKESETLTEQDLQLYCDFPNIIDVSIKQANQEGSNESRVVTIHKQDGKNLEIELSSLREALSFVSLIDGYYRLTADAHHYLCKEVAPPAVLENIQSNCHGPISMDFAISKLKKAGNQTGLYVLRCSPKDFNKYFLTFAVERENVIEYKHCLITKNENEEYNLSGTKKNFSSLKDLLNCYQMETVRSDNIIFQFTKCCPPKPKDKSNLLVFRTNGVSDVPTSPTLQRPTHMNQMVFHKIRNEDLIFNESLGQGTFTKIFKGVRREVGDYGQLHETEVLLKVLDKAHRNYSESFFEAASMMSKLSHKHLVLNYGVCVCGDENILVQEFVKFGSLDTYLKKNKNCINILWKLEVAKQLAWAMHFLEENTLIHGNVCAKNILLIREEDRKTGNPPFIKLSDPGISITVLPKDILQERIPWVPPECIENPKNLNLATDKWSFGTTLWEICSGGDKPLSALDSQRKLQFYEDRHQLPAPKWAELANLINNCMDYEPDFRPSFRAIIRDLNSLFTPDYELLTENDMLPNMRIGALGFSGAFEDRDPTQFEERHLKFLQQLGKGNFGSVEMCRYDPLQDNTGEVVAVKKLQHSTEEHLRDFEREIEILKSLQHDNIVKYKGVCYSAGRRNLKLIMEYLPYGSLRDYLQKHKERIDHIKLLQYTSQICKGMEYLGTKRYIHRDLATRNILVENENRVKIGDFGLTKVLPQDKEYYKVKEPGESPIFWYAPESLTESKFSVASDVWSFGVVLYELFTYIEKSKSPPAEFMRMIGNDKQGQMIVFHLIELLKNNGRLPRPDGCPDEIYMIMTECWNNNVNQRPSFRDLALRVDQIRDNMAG
Chain of Interleukin-1 receptor-associated kinase 4 (Homo sapiens) (Q9NWZ3 whole entry): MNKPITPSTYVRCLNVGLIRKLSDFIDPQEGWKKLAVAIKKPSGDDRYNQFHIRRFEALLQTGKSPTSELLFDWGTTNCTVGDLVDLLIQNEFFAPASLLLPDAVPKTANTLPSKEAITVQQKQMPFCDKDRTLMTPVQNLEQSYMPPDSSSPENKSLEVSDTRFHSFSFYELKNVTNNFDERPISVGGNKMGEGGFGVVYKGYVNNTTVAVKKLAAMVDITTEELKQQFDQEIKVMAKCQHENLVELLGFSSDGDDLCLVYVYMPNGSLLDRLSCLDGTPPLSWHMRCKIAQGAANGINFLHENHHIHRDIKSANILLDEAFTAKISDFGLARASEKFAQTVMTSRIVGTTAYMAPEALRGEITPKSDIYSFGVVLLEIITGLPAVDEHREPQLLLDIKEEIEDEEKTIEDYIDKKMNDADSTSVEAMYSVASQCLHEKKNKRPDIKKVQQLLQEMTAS
Chain of Serine/threonine-protein kinase Chk2 (Homo sapiens) (O96017 whole entry): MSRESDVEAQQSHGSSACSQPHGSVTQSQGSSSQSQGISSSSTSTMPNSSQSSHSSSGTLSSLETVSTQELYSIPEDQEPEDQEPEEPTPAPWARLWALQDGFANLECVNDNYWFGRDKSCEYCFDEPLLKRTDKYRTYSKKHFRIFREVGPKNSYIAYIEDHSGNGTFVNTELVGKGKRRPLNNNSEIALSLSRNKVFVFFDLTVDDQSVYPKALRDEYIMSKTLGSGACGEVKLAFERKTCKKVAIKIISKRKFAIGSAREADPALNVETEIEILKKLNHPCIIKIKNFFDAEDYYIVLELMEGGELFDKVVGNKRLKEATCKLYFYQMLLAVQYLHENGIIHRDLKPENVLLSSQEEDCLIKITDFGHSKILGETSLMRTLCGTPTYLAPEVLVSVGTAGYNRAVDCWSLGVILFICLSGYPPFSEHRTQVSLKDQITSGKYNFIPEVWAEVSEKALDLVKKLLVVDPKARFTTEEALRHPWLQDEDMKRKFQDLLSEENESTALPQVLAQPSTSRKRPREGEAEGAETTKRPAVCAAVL
Chain of High affinity nerve growth factor receptor (Homo sapiens) (P04629 33-796 limits assumed): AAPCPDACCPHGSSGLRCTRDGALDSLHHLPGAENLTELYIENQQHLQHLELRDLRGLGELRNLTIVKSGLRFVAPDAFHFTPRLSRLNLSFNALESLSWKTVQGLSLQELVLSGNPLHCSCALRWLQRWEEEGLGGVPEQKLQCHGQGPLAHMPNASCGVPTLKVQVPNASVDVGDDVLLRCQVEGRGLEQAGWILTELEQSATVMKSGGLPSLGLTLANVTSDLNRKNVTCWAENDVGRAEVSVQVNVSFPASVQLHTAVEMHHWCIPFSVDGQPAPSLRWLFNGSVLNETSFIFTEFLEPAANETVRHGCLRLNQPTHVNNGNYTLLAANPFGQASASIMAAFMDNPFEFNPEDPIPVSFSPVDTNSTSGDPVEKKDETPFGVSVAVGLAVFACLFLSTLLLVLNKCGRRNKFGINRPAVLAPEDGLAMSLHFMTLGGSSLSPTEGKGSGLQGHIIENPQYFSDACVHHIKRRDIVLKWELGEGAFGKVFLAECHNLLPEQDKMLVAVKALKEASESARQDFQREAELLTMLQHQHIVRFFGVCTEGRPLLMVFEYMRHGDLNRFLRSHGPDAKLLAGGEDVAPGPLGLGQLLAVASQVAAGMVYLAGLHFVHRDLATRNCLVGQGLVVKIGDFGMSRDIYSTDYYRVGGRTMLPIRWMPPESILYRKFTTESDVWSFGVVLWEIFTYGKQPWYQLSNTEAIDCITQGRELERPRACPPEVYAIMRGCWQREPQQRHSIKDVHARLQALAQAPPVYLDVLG
Chain of Serine/threonine-protein kinase Sgk1 (Homo sapiens) (O00141 whole entry): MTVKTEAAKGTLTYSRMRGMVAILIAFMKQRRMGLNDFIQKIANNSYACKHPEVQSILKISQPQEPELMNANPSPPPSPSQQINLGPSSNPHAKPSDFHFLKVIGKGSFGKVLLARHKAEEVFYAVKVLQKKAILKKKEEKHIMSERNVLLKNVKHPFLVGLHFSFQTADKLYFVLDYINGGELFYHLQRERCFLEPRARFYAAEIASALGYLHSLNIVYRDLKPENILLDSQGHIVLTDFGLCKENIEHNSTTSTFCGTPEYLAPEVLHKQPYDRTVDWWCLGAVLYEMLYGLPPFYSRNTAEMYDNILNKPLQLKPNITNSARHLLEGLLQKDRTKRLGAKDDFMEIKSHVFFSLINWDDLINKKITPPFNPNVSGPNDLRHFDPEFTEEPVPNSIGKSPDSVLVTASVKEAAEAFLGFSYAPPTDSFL
Chain of Tyrosine-protein kinase Lck (Homo sapiens) (P06239 2-509 limits assumed): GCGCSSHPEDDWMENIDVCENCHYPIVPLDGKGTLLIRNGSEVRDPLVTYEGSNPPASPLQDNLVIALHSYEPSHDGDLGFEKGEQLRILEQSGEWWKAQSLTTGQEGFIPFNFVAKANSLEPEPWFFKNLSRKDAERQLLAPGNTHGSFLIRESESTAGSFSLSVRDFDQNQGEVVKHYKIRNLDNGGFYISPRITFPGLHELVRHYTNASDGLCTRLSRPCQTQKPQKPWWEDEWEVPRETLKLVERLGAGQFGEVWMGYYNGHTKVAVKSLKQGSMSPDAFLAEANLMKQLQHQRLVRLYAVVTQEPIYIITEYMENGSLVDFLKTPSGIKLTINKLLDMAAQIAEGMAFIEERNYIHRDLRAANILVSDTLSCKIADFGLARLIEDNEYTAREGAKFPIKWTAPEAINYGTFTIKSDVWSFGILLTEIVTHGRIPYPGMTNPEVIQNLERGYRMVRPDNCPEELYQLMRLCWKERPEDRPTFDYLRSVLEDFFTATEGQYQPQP

inhibition [1]: > 80%
inhibition [2]: > 80%
inhibition [3]: > 80%
inhibition [4]: > 80%
inhibition [5]: > 80%
inhibition [6]: > 80%
inhibition [7]: > 80%
inhibition [8]: > 80%
inhibition [9]: > 80%
inhibition [10]: > 80%
inhibition [11]: > 80%
inhibition [12]: > 80%
inhibition [13]: > 80%
inhibition [14]: > 80%
inhibition [15]: > 80%
Structure (SMILES): c1ccc2c(Nc3cc(C4CCC4)[nH]n3)nc(Nc3ccc4[nH]cnc4c3)nc2c1

inhibition [16]: > 80%
inhibition [17]: > 80%
inhibition [18]: > 80%
IC50 [19]: 120 nM
inhibition [20]: > 80%
inhibition [21]: > 80%
inhibition [22]: > 80%
inhibition [23]: > 80%
inhibition [24]: > 80%
inhibition [25]: > 80%
Structure (SMILES): NCCCNc1nc(Nc2cccc(NC(=O)N3CCCC3)c2)ncc1I
